This is a sample that favours compounds with a hit; in the whole collection about 4.1% have one here.
KCNQ1 inh = inhibitors of human KCNQ1 potassium channel. P51787. CHO-K1 KCNQ1, FluxOR thallium flux fluorescence; active compounds read high. B-score at 10 µM. 1.3% of 310,000 active. AID 2642;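 active = compounds whose thallium flux B-score, printed positive for inhibition, exceeds three library SD while starting fluorescence stays within three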;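 note: channel opened by potassium depolarization with thallium stimulus after 20 min compound exposure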
KCC2 mod = modulates chloride dependent transport by human KCC2. AID 1456. KCC2 cells, thallium flux FluoZin-2 fluorescence. 2.2% of 190,000 active. Q9H2X9. B-score of Tl+ flux slope (higher = more flux/activation; lower = inhibition) at 10 µM;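 active = thallium flux slope and its plate-corrected score both differing from the plate sample mean at a set confidence after two filtering rounds, in either direction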;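 note: slope of fluorescence scaled to starting intensity during 10 to 20 s after thallium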
hERG protect = shields human hERG channel from block by proarrhythmic agents. CHO-hERG, FluxOR thallium flux, dofetilide IC70 present. AID 1511. activation (rescue from dofetilide block), less the hit threshold, % at 10 µM. 0.51% of 310,000 active. Q12809;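 active = activation above the mean of controls blocked by dofetilide plus 5 SD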;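 note: thallium influx through hERG after potassium depolarization seen as dye fluorescence rise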
KCNK9 block = blocks the human KCNK9 two-pore domain potassium channel | B-score at 10 µM | HEK293 KCNK9, FluxOR thallium flux fluorescence; active compounds read low | AID 488922 | Q9NPC2 | 1.2% of 310,000 active;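 active = ratio B-score over 3 SD below the library mean, with starting fluorescence within 5 SD of its mean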;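 note: negative B-score means less thallium flux so channel inhibition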
KCNQ1 pot = human KCNQ1 channel potentiation or activation; P51787; CHO-K1 KCNQ1, thallium flux FluxOR fluorescence; active compounds read high; B-score at 10 µM; 0.35% of 310,000 active;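 active = fluorescence ratio B-score, a plate-corrected score, at least three library SD, with initial intensity B-score within 5 SD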
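Schedule – 37 °C overnight plating, 90-min dark dye load, 20-min compound pretreatment · System – stable KCNQ1 CHO-K1 line · Probe or stimulus – thallium- and potassium-containing depolarizing buffer · Measured by – kinetic FluxOR fluorescence, 10 s baseline plus 110 s post-stimulus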
KCNK3 block = human KCNK3 channel inhibition, primary screen; O14649; CHO-KCNK3 thallium flux, FluxOR fluorescence; active compounds read low; B-score at 10 µM; 0.84% of 340,000 active;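 active = B-score under library mean minus 4 SD, starting fluorescence ratio at most library mean plus 5 SD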;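 note: more negative B-score means stronger inhibition of thallium flux through KCNK3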
KCNK3 inh conf = confirmation of human KCNK3 two-pore domain potassium channel inhibitors; shares compounds with KCNK3 block; ratio percent of control, % at 10 µM; AID 651638; 99% of 2,400 active; CHO-KCNK3 thallium flux, FluxOR fluorescence; 0% buffer, 100% carvedilol maximal block;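 active = ratio percent of control, averaged over triplicates, above buffer control mean plus 5 SD, cut at about 64% in these data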;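 note: ratio is the fluorescence rise from min to max over baseline after thallium stimulus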
KCNK3 noninduced = KCNK3 inhibitor counter-screen hit in non-induced cells; 40% of 2,400 active; non-induced KCNK3 parental cells, FluxOR thallium flux; active compounds read low; AID 651747; shares compounds with KCNK3 block; thallium flux ratio (lower = more inhibition) at 10 µM;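 active = thallium flux ratio, averaged over three wells, more than 5 SD below the buffer control mean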;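 note: host cells are CHO cells without KCNK3 induction; ratio is peak minus trough fluorescence over baseline then normalized to buffer controls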
The depositor's hits bear a star; i = inactive; . = no result given.

SMILES | KCNQ1 inh | KCC2 mod | hERG protect | KCNK9 block | KCNQ1 pot | KCNK3 block | KCNK3 inh conf | KCNK3 noninduced
CC(C)N(C(=O)CSc1nc(Cc2ccccc2)nc2ccccc12)C(C)C | i | . | -10 | i | i | -9.5* | 96* | i
Cc1cc2oc(=O)cc(CN(C)Cc3cccc(F)c3)c2cc1Cl | i | . | -11 | i | i | -11* | 100* | i
CC1CCCCC1NC(=O)c1ccc2c(c1)[nH]c(=O)n2C1CCCC1 (stereo not drawn) | i | -0.24 | -8 | i | i | -9.5* | 105* | i
CCC(CC)C(=O)Nc1cccc(C(=O)Nc2ccc3c(c2)OCO3)c1 | i | . | -15 | -7.6* | i | -12* | 92* | i
COc1ccc2[nH]c3c(c2c1)CCN1C(=O)C(CC(=O)NCCc2ccccn2)C[C@H](C(=O)N(C(C)C)C(C)C)[C@@]31C (stereo partly drawn) | . | . | . | . | . | i | . | .
O=C(Nc1cccc(F)c1)C1CCCCC1 | . | . | . | . | . | i | . | .
COc1cc2ccccc2cc1C(=O)O | i | . | -4 | i | i | i | . | .
CCCCc1nc2sc3c(SCC(=O)NCc4ccco4)ncnc3c2c2c1CCC2 | i | -1.4 | -4 | i | i | i | . | .
Cc1ccc(CNc2ncc(-c3ccc4c(c3)OCO4)n2C)cc1 | i | . | -28 | i | i | i | . | .
CCCS(=O)(=O)c1c(S(=O)(=O)CCC)c2ccc(C(N)=O)cn2c1C(=O)c1ccc(F)cc1 | i | 0.81 | -9 | -7.4* | i | -12* | 91* | i
COc1cccc(C2c3[nH]c4ccccc4c3CCN2CCCn2cccn2)c1 (stereo not drawn) | i | . | -8 | i | i | i | . | .
COc1ccc(-c2csc3ncnc(N4CCN(S(=O)(=O)c5ccc(C)c(C)c5)CC4)c23)cc1 | i | . | -15 | i | i | i | . | .
Cc1ccc(N2CCN(c3ncccc3[N+](=O)[O-])CC2)c(C)c1 | i | . | -5 | i | i | -8.8* | 108* | 0.15*
O=S(=O)(c1ccc(S(=O)(=O)N2CCN(C/C=C/c3ccccc3)CC2)cc1)N1CCCC1 | i | 0.19 | -3 | i | i | i | . | .
CCOC(=O)Nc1cccc(NC(=O)c2ccccc2F)c1 | i | 0.63 | -10 | i | i | -8.8* | 100* | i
O=C(NCc1cc([N+](=O)[O-])ccc1O)c1cc(-c2ccncc2)nc2ccccc12 | i | . | -10 | i | i | -11* | 100* | 0.14*
Cc1cc2oc(=O)cc(CN(C)Cc3ccccc3)c2cc1C(C)C | 7* | . | -9 | i | i | -8.9* | 99* | 0.14*
COc1ccc(CNCC(O)(c2ccc(Cl)cc2)c2ccc(Cl)cc2)cc1 | i | . | -38 | i | i | -9.3* | 131* | i
Cn1nc([N+](=O)[O-])c(C(C#N)c2ccccn2)c(Cl)c1=O (stereo not drawn) | i | -0.18 | -8 | i | i | i | . | .
COc1ccc(C(C(=O)NCC2CCCO2)N(Cc2ccccc2)C(=O)c2snc(C(N)=O)c2N)cc1OC (stereo not drawn) | i | . | -20 | i | i | i | . | .
COc1ccc(NC2(c3ccccc3)OC(=O)c3ccccc32)cc1 (stereo not drawn) | i | -0.029 | -8 | i | i | i | . | .
COc1cccc(-c2nc(CS(=O)(=O)CC(=O)NC3CCC(C)CC3)c(C)o2)c1 (stereo not drawn) | i | . | -6 | i | i | -10* | 0 | i
O=C(Nc1ccc(N2CCCC2)cc1)c1cccc(-c2cc3ccccc3oc2=O)c1 | i | -0.03 | -7 | i | i | -10* | 84* | i
O=C(OCC(=O)N1CCOCC1)c1ccc(F)cc1Cl | i | . | -4 | i | i | i | . | .
CC1CCCN(C(=O)C2CCCN(S(=O)(=O)c3cccc4nsnc34)C2)C1 (stereo not drawn) | i | . | -7 | i | i | i | . | .
CC(C)N(C(=S)NC1CC2CCC1C2)c1ccccc1 (stereo not drawn) | i | -0.16 | -17 | i | i | -9.8* | 118* | 0.16*
COc1cc(C2Nc3ccccc3C(=O)N2c2ccc(Cl)cc2)c(Cl)cc1OCC(=O)O (stereo not drawn) | i | -0.51 | -8 | i | i | i | . | .

Assay outcomes from PubChem BioAssay.
